Screening results (PubChem BioAssay)
Vif imaging: inhibitors of HIV Vif; 340,000 tested, 0.35% active; HEK293T cells, Vif self-association by quenched fluorescence, imaging, 24 h; inhibition, % at 7.49 µM; in the data active means inhibition above about 50%, passing the limit was not always enough
PvdQ acylase: blocks Pseudomonas aeruginosa PvdQ acylase activity; purified PvdQ acylase, fluorescence plate reader; inhibition, % at 10 µM; 340,000 tested, 0.063% active; in the data active means inhibition above about 30%, passing the limit was not always enough
CAL PDZ FP-1: CAL PDZ (human) peptide binding inhibition | 300,000 tested, 0.92% active | purified CAL PDZ, TMR-peptide fluorescence polarization, 1 h | AID 602252 | Q9HD26 | inhibition, % at 24.9 µM;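 active means mean inhibition of at least 30% with at least half of replicates also reaching 30%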
Glyco luc inh: blocks N-linked glycosylation in D54 reporter cells. AID 588692. D54 ERlucT glycosylation luciferase reporter, 24 h; percent of 100 nM tunicamycin response. reporter increase, % at 12.5 µM. 360,000 tested, 0.23% active;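 active means mean luciferase reporter signal, scaled so untreated is 0 and the glycosylation-blocking control 100, at or above a set limit in every replicate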;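 further: luciferase carries N-glycosylation sites so blocking glycosylation raises the light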
CAL PDZ FP-2: human CAL PDZ-peptide interaction inhibition. inhibition, % at 20 µM. AID 504414. 330,000 tested, 0.02% active. purified CAL PDZ, TMR-peptide fluorescence polarization, 1 h;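 active means highest replicate inhibition of at least 40%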
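Material: tagged CAL PDZ protein CerCALP, purified; buffer or medium: sodium phosphate/NaCl buffer pH 7.4 with TCEP, IgG, Thesit; also added: fluorescent TMR peptide probe; schedule: 1 h incubation at room temperature before polarization reading; technique: fluorescence polarization from S- and P-plane intensities, G-factor corrected; control set: unlabelled peptide and DMSO controls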
CDK5 p35 inh: blocks human CDK5/p35 kinase activity | Recombinant CDK5/p35, ADP-Glo luminescence, 60 min | 330,000 tested, 0.01% active | AID 488839 | inhibition, % at 10 µM | Q00535+Q15078;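 active means highest replicate inhibition of at least 50% and at least 75% of replicates reaching 50%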
Target sequence (Q00535 whole entry, looked up): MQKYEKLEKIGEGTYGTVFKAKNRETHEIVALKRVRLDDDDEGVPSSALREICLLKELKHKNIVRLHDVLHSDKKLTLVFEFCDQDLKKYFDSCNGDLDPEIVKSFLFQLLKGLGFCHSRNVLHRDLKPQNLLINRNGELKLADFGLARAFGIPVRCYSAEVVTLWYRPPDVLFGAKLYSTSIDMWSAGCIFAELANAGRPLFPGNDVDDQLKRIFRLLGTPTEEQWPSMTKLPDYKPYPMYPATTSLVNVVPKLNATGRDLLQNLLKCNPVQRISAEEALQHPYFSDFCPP
Target sequence (Q15078 whole entry, looked up): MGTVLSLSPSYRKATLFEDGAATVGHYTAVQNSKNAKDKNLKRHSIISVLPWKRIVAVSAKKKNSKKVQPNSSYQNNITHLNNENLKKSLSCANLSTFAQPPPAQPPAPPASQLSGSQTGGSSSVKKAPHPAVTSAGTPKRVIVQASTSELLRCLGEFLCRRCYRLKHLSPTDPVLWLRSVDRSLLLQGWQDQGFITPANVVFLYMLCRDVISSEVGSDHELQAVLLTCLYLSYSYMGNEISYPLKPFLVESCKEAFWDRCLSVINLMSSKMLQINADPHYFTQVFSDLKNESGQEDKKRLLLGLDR
Large screens that a line does not name were inactive. Hits are enriched below; roughly 1.4% of the tested compounds scored in any of these assays.

Cc1cc(-c2nnc(SCC(=O)c3ccc(Cl)cc3)o2)no1	Vif imaging 92
COC(=O)[C@@H]1C[C@@H](C(=O)O)[C@H](C)C1(C)C	CAL PDZ FP-1 43
CCC(C)c1ccc(OCC(=O)Nc2ccc3c(c2)C(=O)NC3=O)cc1 (stereo unspecified)	none
CCOc1ccc(CN2CCC(C(=O)Nc3cccc(-c4ccn[nH]4)c3)CC2)cc1Cl	none
Cc1ccc(C2=NOC(C)(c3nnc(-c4ccncc4)o3)C2)cc1 (stereo unspecified)	Vif imaging 135
CCCN(C(=O)c1cn(-c2ccccc2)nc1-c1ccc(OC)cc1)C1CCS(=O)(=O)C1 (stereo unspecified)	none
CSc1ncc(CN2CCN(CC=C(C)C)C(CCO)C2)cn1 (stereo unspecified)	none
Cc1ccc(CN2C(=O)c3ccccc3NC2c2ccccn2)cc1 (stereo unspecified)	CAL PDZ FP-1 58
Cc1ccc(C(C)C)c(OCCn2ccnc2C)c1	none
c1cc(-c2ccc3nncn3c2)ccc1CN1CCOCC1	none (no result: PvdQ acylase, CAL PDZ FP-1, CAL PDZ FP-2, CDK5 p35 inh)
COc1cccc(/C=C2\SC(=S)N(CCC(=O)N3CCCCC3)C2=O)c1	Glyco luc inh 39
Cc1ccc(S(=O)(=O)Nc2ccc3c(c2)nc(CCN2CCCCC2)n3C)cc1	none
NC(=O)c1nsc(C(=O)N(Cc2cccnc2)C(C(=O)NCc2ccc(F)cc2)c2ccc(O)cc2)c1N (stereo unspecified)	Vif imaging 51.1
CCOC(=O)c1cocc1C(=O)O	none
CCC(C)c1ccc(S(=O)(=O)N2CCN(CC(O)COCC3CCCO3)CC2)cc1 (stereo unspecified)	none
NC(=NCCc1ccc(Cl)cc1)NS(=O)(=O)c1ccc(F)cc1	CAL PDZ FP-1 46
O=C(Nc1ccncc1)c1cccc2ccccc12	none
COc1cc(COc2ccc(S(=O)(=O)N3CCOCC3)cc2[N+](=O)[O-])ccc1OC(F)F	Vif imaging 57 (no result: CAL PDZ FP-1)
CCOc1cc(-c2cc(-c3ccc(N)cc3)nc(N)c2C#N)ccc1O	none
CCOc1ccc(OCC(=O)N(CCC2=CCCCC2)c2c(N)n(Cc3ccccc3)c(=O)[nH]c2=O)cc1	Glyco luc inh 80
Cc1ncc(CN2CCN(C3CCCC3)C(CCO)C2)s1 (stereo unspecified)	CAL PDZ FP-1 82
O=C(Cn1cnc([N+](=O)[O-])c1)Nc1ccc(Cl)cc1Cl	Vif imaging 64 (no result: PvdQ acylase, CAL PDZ FP-1, CAL PDZ FP-2, CDK5 p35 inh)
C[C@H](CO)N1C[C@H](C)[C@@H](CN(C)Cc2ccc(-c3ccccc3)cc2)OCc2cnnn2CCCC1=O	none (no result: PvdQ acylase, CAL PDZ FP-1, CAL PDZ FP-2, CDK5 p35 inh)
Cc1noc(NS(=O)(=O)c2ccc(NC(=O)c3ccc(N(C)C)cc3)cc2)c1C	CAL PDZ FP-1 58
CC(C)CNC(=O)NC(=O)COC(=O)COc1ccc(Cl)cc1Cl	CAL PDZ FP-1 45
COc1cc(CNC(C)(C)CO)cc(Br)c1OCc1ccccc1	Vif imaging 56
Cc1ccc(S(=O)(=O)N2C[C@H]3C(=O)C[C@@H](c4cccc(Cl)c4)N(S(=O)(=O)c4ccc(C)cc4)[C@H]3C[C@H]2c2ccc(Cl)cc2)cc1	none (no result: Vif imaging, PvdQ acylase, CAL PDZ FP-1, CAL PDZ FP-2, CDK5 p35 inh)
C[n+]1c2n(c3ccccc31)N=C(c1ccc(Br)cc1)CS2	Glyco luc inh 37
CC1CCN(C(=O)CSc2nnc(-c3ccccc3F)o2)CC1	none
CC(=O)n1cc(/C=N/NC(=O)c2ccccc2Cl)c2ccccc21	CAL PDZ FP-1 68 (no result: Vif imaging)
COc1ccc(-c2nn(CCC#N)cc2/C=N/O)cc1	none
O=C(NNC(=O)c1csc(N2CCOCC2)n1)c1ccc(Cl)nc1	none
CC(C)(C)NC(=O)CSc1nc(O)cc(=O)n1-c1ccccc1	Vif imaging 94.1
O=C(CCNC(=O)c1ccco1)Nc1ccc(C(F)(F)F)cc1	none
CN(C)c1ccc(C(=O)OCC(=O)NC2CCCCCC2)cc1	CAL PDZ FP-1 32
COC(=O)C1CCN(C2CN(Cc3ccc(C)cc3)S(=O)(=O)C2)CC1 (stereo unspecified)	none (no result: Vif imaging, PvdQ acylase, CAL PDZ FP-1, CAL PDZ FP-2, CDK5 p35 inh)
